Results from ChEMBL document CHEMBL1275252, “First survey of metallo-beta-lactamases in clinical isolates of Pseudomonas aeruginosa in a German university hospital” (2010).

What was measured:
Type in all cases: functional
Pseudomonas aeruginosa [1] = assay: Antimicrobial activity against metallo-beta-lactamase-negative Pseudomonas aeruginosa isolate PA460 in presence of Tazobactam
Pseudomonas aeruginosa [2] = assay: Antimicrobial activity against metallo-beta-lactamase-negative Pseudomonas aeruginosa isolate PA507 in presence of Tazobactam
Pseudomonas aeruginosa [3] = assay: Antimicrobial activity against Pseudomonas aeruginosa isolate PA465 expressing VIM-2 beta-lactamase
Pseudomonas aeruginosa [4] = assay: Antimicrobial activity against Pseudomonas aeruginosa isolate PA510 expressing VIM-2 beta-lactamase
Pseudomonas aeruginosa [5] = assay: Antimicrobial activity against metallo-beta-lactamase-negative Pseudomonas aeruginosa isolate PA494 in presence of Tazobactam
Pseudomonas aeruginosa [6] = assay: Antimicrobial activity against metallo-beta-lactamase-negative Pseudomonas aeruginosa isolate PA479
Pseudomonas aeruginosa [7] = assay: Antimicrobial activity against Pseudomonas aeruginosa isolate PA477 expressing VIM-2 beta-lactamase in presence of Tazobactam
Pseudomonas aeruginosa [8] = assay: Antimicrobial activity against Pseudomonas aeruginosa isolate PA399 expressing VIM-2 beta-lactamase in presence of Tazobactam
Pseudomonas aeruginosa [9] = assay: Antimicrobial activity against metallo-beta-lactamase-negative Pseudomonas aeruginosa isolate PA483
Pseudomonas aeruginosa [10] = assay: Antimicrobial activity against metallo-beta-lactamase-negative Pseudomonas aeruginosa isolate PA509
Pseudomonas aeruginosa [11] = assay: Antimicrobial activity against Pseudomonas aeruginosa isolate PA500 expressing VIM-1 beta-lactamase
Pseudomonas aeruginosa [12] = assay: Antimicrobial activity against metallo-beta-lactamase-negative Pseudomonas aeruginosa isolate PA459
In short: (§1)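 MBL-negative clinical P. aeruginosa isolates with reduced imipenem susceptibility, collected at the study hospital, some from cystic fibrosis patients. Species identity was confirmed by automated Gram-negative identification card. MIC was read in μg/ml.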

Pseudomonas aeruginosa [13] = assay: Antimicrobial activity against metallo-beta-lactamase-negative Pseudomonas aeruginosa isolate PA460
Pseudomonas aeruginosa [14] = assay: Antimicrobial activity against metallo-beta-lactamase-negative Pseudomonas aeruginosa isolate PA479 in presence of Tazobactam
Pseudomonas aeruginosa [15] = assay: Antimicrobial activity against metallo-beta-lactamase-negative Pseudomonas aeruginosa isolate PA509 in presence of Tazobactam
Pseudomonas aeruginosa [16] = assay: Antimicrobial activity against Pseudomonas aeruginosa isolate PA510 expressing VIM-2 beta-lactamase in presence of Tazobactam
Pseudomonas aeruginosa [17] = assay: Antimicrobial activity against Pseudomonas aeruginosa isolate PA469 expressing VIM-2 beta-lactamase in presence of Tazobactam
Pseudomonas aeruginosa [18] = assay: Antimicrobial activity against metallo-beta-lactamase-negative Pseudomonas aeruginosa isolate PA459 in presence of Tazobactam
Pseudomonas aeruginosa [19] = assay: Antimicrobial activity against Pseudomonas aeruginosa isolate PA462 expressing VIM-2 beta-lactamase in presence of Tazobactam
Pseudomonas aeruginosa [20] = assay: Antimicrobial activity against Pseudomonas aeruginosa isolate PA475 expressing VIM-2 beta-lactamase
Pseudomonas aeruginosa [21] = assay: Antimicrobial activity against Pseudomonas aeruginosa isolate PA477 expressing VIM-2 beta-lactamase
Pseudomonas aeruginosa [22] = assay: Antimicrobial activity against metallo-beta-lactamase-negative Pseudomonas aeruginosa isolate PA494
Pseudomonas aeruginosa [23] = assay: Antimicrobial activity against metallo-beta-lactamase-negative Pseudomonas aeruginosa isolate PA507; in short: as §1
Pseudomonas aeruginosa [24] = assay: Antimicrobial activity against Pseudomonas aeruginosa isolate PA469 expressing VIM-2 beta-lactamase
Pseudomonas aeruginosa [25] = assay: Antimicrobial activity against Pseudomonas aeruginosa isolate PA500 expressing VIM-1 beta-lactamase in presence of Tazobactam
Pseudomonas aeruginosa [26] = assay: Antimicrobial activity against Pseudomonas aeruginosa isolate PA462 expressing VIM-2 beta-lactamase
Pseudomonas aeruginosa [27] = assay: Antimicrobial activity against Pseudomonas aeruginosa isolate PA481 expressing VIM-2 beta-lactamase
Pseudomonas aeruginosa [28] = assay: Antimicrobial activity against Pseudomonas aeruginosa isolate PA465 expressing VIM-2 beta-lactamase in presence of Tazobactam
Pseudomonas aeruginosa [29] = assay: Antimicrobial activity against Pseudomonas aeruginosa isolate PA399 expressing VIM-2 beta-lactamase
Pseudomonas aeruginosa [30] = assay: Antimicrobial activity against Pseudomonas aeruginosa isolate PA475 expressing VIM-2 beta-lactamase in presence of Tazobactam
Pseudomonas aeruginosa [31] = assay: Antimicrobial activity against metallo-beta-lactamase-negative Pseudomonas aeruginosa isolate PA483 in presence of Tazobactam
Pseudomonas aeruginosa [32] = assay: Antimicrobial activity against Pseudomonas aeruginosa isolate PA481 expressing VIM-2 beta-lactamase in presence of Tazobactam

Work on `CCN1CCN(C(=O)N[C@@H](C(=O)N[C@@H]2C(=O)N3[C@@H]2SC(C)(C)[C@@H]3C(=O)O)c2ccccc2)C(=O)C1=O` [PIPERACILLIN] yielded an MIC (Pseudomonas aeruginosa [1]) of at least 128 µg/mL, an MIC (Pseudomonas aeruginosa [2]) of at least 128 µg/mL and an MIC (Pseudomonas aeruginosa [3]) of at least 128 µg/mL. For the same compound, the MIC (Pseudomonas aeruginosa [4]) was at least 128 µg/mL, the MIC (Pseudomonas aeruginosa [5]) was at least 128 µg/mL and the MIC (Pseudomonas aeruginosa [6]) was at least 128 µg/mL. It also gave an MIC (Pseudomonas aeruginosa [7]) of at least 128 µg/mL, an MIC (Pseudomonas aeruginosa [8]) of at least 128 µg/mL and an MIC (Pseudomonas aeruginosa [9]) of at least 128 µg/mL. The MIC (Pseudomonas aeruginosa [10]) was at least 128 µg/mL, the MIC (Pseudomonas aeruginosa [11]) was at least 128 µg/mL and the MIC (Pseudomonas aeruginosa [12]) was at least 128 µg/mL. It also gave an MIC (Pseudomonas aeruginosa [13]) of at least 128 µg/mL, an MIC (Pseudomonas aeruginosa [14]) of at least 128 µg/mL and an MIC (Pseudomonas aeruginosa [15]) of at least 128 µg/mL. For the same compound, the MIC (Pseudomonas aeruginosa [16]) was at least 128 µg/mL, the MIC (Pseudomonas aeruginosa [17]) was at least 128 µg/mL and the MIC (Pseudomonas aeruginosa [18]) was at least 128 µg/mL. It also gave an MIC (Pseudomonas aeruginosa [19]) of at least 128 µg/mL, an MIC (Pseudomonas aeruginosa [20]) of at least 128 µg/mL and an MIC (Pseudomonas aeruginosa [21]) of at least 128 µg/mL. For the same compound, the MIC (Pseudomonas aeruginosa [22]) was at least 128 µg/mL, the MIC (Pseudomonas aeruginosa [23]) was at least 128 µg/mL and the MIC (Pseudomonas aeruginosa [24]) was at least 128 µg/mL. It also gave an MIC (Pseudomonas aeruginosa [25]) of at least 128 µg/mL, an MIC (Pseudomonas aeruginosa [26]) of at least 128 µg/mL and an MIC (Pseudomonas aeruginosa [27]) of at least 128 µg/mL. For the same compound, the MIC (Pseudomonas aeruginosa [28]) was 64 µg/mL, the MIC (Pseudomonas aeruginosa [29]) was at least 128 µg/mL and the MIC (Pseudomonas aeruginosa [30]) was at least 128 µg/mL. For the same compound, the MIC (Pseudomonas aeruginosa [31]) was at least 128 µg/mL and the MIC (Pseudomonas aeruginosa [32]) was at least 128 µg/mL.
